# Compound activity (PubChem BioAssay)
# Rows were chosen to be rich in hits. Some 1.3% of all compounds tested hit in one or more screens of this group.
# Tn6 DDE FP: DD(E)-Tn6 binding inhibition, primary FP screen; actives 0.21% (n = 370,000); Fibrin DD(E) TRITC-Tn6 fluorescence polarization displacement; inhibition, % at 8.3 µM;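 active means inhibition above a per-campaign cutoff: mean of compounds within control limits plus 3 SD, cut at about 15% in these data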;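 further: 0% = median of all compound wells on the plate and 100% = blocking peptide control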
# Target sequence (P02675 whole entry, looked up): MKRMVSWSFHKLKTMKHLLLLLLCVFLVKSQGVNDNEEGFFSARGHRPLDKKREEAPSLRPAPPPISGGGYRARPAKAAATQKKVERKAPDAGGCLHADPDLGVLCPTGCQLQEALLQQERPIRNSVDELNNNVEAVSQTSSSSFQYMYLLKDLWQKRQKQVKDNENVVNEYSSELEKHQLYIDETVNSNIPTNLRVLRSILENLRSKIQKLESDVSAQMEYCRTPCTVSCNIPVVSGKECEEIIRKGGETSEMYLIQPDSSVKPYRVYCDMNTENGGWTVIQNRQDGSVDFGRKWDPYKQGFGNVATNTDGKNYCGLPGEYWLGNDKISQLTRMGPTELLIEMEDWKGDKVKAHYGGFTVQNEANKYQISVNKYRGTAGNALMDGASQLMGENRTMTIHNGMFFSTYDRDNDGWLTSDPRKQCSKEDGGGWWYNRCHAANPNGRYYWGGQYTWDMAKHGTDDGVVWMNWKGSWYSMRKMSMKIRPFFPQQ
# DDE Tn7 FP inh: disrupts Tn7 cyclic peptide binding to fibrin D-Dimer-E complex; FP displacement of FITC-Tn7 peptide from fibrin DD(E); 0% = median of compound wells per plate; inhibition, % at 8.3 µM; AID 720508; actives 0.13% (n = 370,000); P02675;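 active means inhibition above the mean of compounds falling within the control limits plus 3 SD of them, cut at about 14% in these data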;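 further: 0% = plate median of compound wells and 100% = 10 µM Aha-Tn7 peptide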
#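 Assay system: Human clot-derived fibrin DD(E) complex | Buffer or medium: Tris/NaCl/CaCl2 buffer, pH 7.8 | Repeats: One replicate per compound | Benchmarks: Aha-Tn7 high control | Measure: % inhibition scaled between sample-field median and high-control FP | Schedule: 10 min plus 3 h, room temperature | Signal: Fluorescence polarization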
# HTRA1 inhibitor: blocks human HTRA1 serine peptidase; recombinant HTRA1, FP-rhodamine activity-based probe, fluorescence polarization; AID 504803; Q92743; actives 0.5% (n = 340,000); inhibition, % at 5.96 µM; in the data active means inhibition above about 36%;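 further: 0% = enzyme with DMSO and 100% = wells lacking enzyme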
# mABHD4 FP: inhibits mouse alpha/beta hydrolase domain 4. AID 720543. actives 0.54% (n = 370,000). Q8VD66. purified mABHD4, FP-Rh probe fluorescence polarization. inhibition, % at 8.92 µM;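 active means inhibition exceeding the mean over every tested compound plus 3 SD, cut at about 30% in these data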;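 further: 0% = plate median of compound wells and 100% = S159A mutant with DMSO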
#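 System: mouse ABHD4 enzyme, wild type / Medium: HEPES pH 7.0, NaCl, Pluronic buffer / Reagent: FP-Rh activity-based fluorescent probe / Control set: S159A mutant high control, sample median low control / Detection: fluorescence polarization with parallel and perpendicular emission, 525/598 nm / Schedule: 45 min + 60 min at 25 °C / Compound dosing: 8.92 µM, single dose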
# TCR-CD3 inh: human TCR-CD3 binding inhibition | AID 651800 | actives 0.37% (n = 360,000) | inhibition, % at 9.4 µM | TAMRA-labeled TCR probe fluorescence, biochemical; in the data active means inhibition above about 19%;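 further: recombinant mutant TCR 2C K166C tagged with TAMRA read by polarization; 0% = receptor in buffer alone and 100% = receptor with positive control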
# DDE Tn6 FP ctr: counter-screen for inhibitors of Tn6 peptide binding to fibrin DD(E) | AID 720621 | inhibition, % at 8.3 µM | TRITC-Tn6 fluorescence polarization displacement; 0% = median of compound wells, not DMSO | actives 2% (n = 680) | shares compounds with Tn6 DDE FP;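 active means inhibition above the mean of test compounds lying between the control limits plus 3 SD of those, cut at about 14% in these data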;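 further: 0% = median of compound wells and 100% = wells with Aha-Tn7 blocking peptide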
# Tn6 DDE conf: DD(E)-Tn6 binding inhibition, FP confirmation; shares compounds with Tn6 DDE FP; FP displacement of TRITC-Tn6 peptide from DD(E); 0% = per-plate median of test wells; inhibition, % at 8.3 µM; actives 10% (n = 680);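 active means inhibition above the mean of compounds lying within the control limits plus 3 SD, cut at about 16% in these data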;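 further: 100% = high control wells holding a competing inhibitor peptide at 10 µM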
# mABHD4 conf: ABHD4 (mouse) inhibition, FP confirmation. shares compounds with mABHD4 FP. purified mABHD4, FP-Rh probe fluorescence polarization. inhibition, % at 8.92 µM. actives 55% (n = 1,800);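 active means mean inhibition across replicates above the hit cutoff set in the primary screen, cut at about 30% in these data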;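 further: 0% = wild-type ABHD4 with DMSO and 100% = catalytically dead S159A mutant with DMSO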
# An asterisk follows results filed as active; nt = no result given.
SMILES,Tn6 DDE FP,DDE Tn7 FP inh,HTRA1 inhibitor,mABHD4 FP,TCR-CD3 inh,DDE Tn6 FP ctr,Tn6 DDE conf,others
O=C(COc1ccccc1Cl)NC(=S)Nc1ccccc1N1CCCC1,15.7*,7.6,-6.9,41.3*,12.9,10.8,4.8,mABHD4 conf=-8.2
O=C(COC(=O)c1ccccc1NC(=O)c1ccccc1)c1cccc([N+](=O)[O-])c1,16.8*,3.0,0.5,-0.4,4.1,2.9,5.2,
CCOC(=O)C(C)N1C(=O)S/C(=C\c2ccc(-c3ccccc3C(=O)O)o2)C1=O (stereo unspecified),4.8,-3.8,-1.2,7.5,-0.9,nt,nt,
O=c1[nH][nH]c(C(F)(F)F)c1C=Nc1ccccc1,-2.3,-2.9,-3.0,-0.2,3.6,nt,nt,
COC(=O)c1ccc2c(=O)n(CCN3CCOCC3)c(SCC(=O)C(C)(C)C)nc2c1,-1.3,9.5,1.8,-2.2,2.1,nt,nt,
N#C/C(=C\c1cccnc1)C(=O)Nc1ccc(O)cc1F,49.4*,0.3,22.6,67.3*,-18.8,-1.8,-1.1,mABHD4 conf=10.8
CNc1ccc(/C=C2\CSc3ccccc3C2=O)cc1[N+](=O)[O-],19.4*,-1.7,5.4,0.5,7.6,4.1,4.7,
Cc1ccc(-c2c(C(=O)NCC(C)C)oc(=O)c3ccccc23)cc1,6.7,3.5,nt,0.6,nt,nt,nt,
CCOc1c(Br)cc(CNC2CCCCCCC2)cc1OC,6.2,5.5,3.8,9.1,-1.6,nt,nt,
N#CC(C#N)=c1ccc2c(c1)NC1(CCCCC1)N=2,41.8*,4.5,18.4,-4.4,-32.6,11.4,34.4*,
Cc1ccc(C2CC(=O)Oc3cc(O)ccc32)cc1 (stereo unspecified),34.0*,7.2,30.1,55.1*,10.0,-4.1,7.6,mABHD4 conf=43.9*
COCCCNc1ncnc2c1sc1nc(-c3ccco3)c3c(c12)CC(C)(C)OC3,18.1*,5.7,-27.7,-16.7,-5.0,-3.3,-11.8,
CCc1csc(CCNC(=O)C2CCC(=O)N(Cc3ccccc3F)C2)n1 (stereo unspecified),-6.5,-13.5,9.9,0.6,6.8,nt,nt,
O=C(O)CN1C(=O)NC2(CCOc3ccccc32)C1=O (stereo unspecified),5.9,1.0,8.0,-2.5,5.3,nt,nt,
CC1CC(C)CN(S(=O)(=O)c2ccc3c(c2)oc(=O)n3CC(=O)N(C)Cc2ccccc2)C1 (stereo unspecified),15.2*,2.7,0.0,8.1,-6.9,0.5,-4.2,
O=C(COc1ccccc1)Nc1cccc(-c2nc3cc4ccccc4cc3[nH]2)c1,86.5*,2.5,-73.7,-119.2,18.6,6.6,24.6*,
Cc1c(Cc2ccccc2)c(=O)oc2cc(OCC(=O)N3CCC(C(N)=O)CC3)ccc12,17.7*,5.3,-1.4,-2.8,1.7,1.0,1.7,
CCCCN(C(=O)COC(=O)c1ccc(C)s1)c1c(N)n(CCC)c(=O)[nH]c1=O,2.7,-1.4,-1.1,-0.1,4.7,nt,nt,
CCOC(=O)N1CCN(C(=O)C[C@@H]2C[C@@]3(C(=O)OC)CC(C)(C)CC=C3N(Cc3cccc4ccccc34)C2=O)CC1,-11.7,-11.3,nt,-2.6,8.7,nt,nt,
O=C(CCl)Nc1nc(-c2ccco2)c(-c2ccco2)s1,0.8,-0.3,-0.4,10.4,4.8,nt,nt,
CSc1ccc(S(=O)(=O)N2CC(=O)Nc3ccccc32)cc1,15.8*,-6.2,-0.2,1.4,9.1,3.9,4.1,
O=C1/C(=C/c2ccc(Cl)cc2)SC(=S)N1CCC(=O)N1CCCCC1CCO (stereo unspecified),-5.1,6.5,-29.1,-5.2,9.1,nt,nt,
CCCCNc1c(-c2ccc(OC)c(SC(C)CC)c2)nc2ccc(Cl)cn12 (stereo unspecified),4.0,-7.4,1.3,8.3,-1.5,nt,nt,
COc1ccc(S(=O)(=O)N(C)CC(=O)Nc2ccccc2OC)cc1,23.4*,5.7,2.3,-2.1,2.9,5.0,-0.2,
CC1=CC(=O)C=CC1=Nc1ccc(N(C)C)cc1,21.7*,-6.8,nt,63.6*,-5.3,2.0,-2.2,mABHD4 conf=56.7*
SMILES,Tn6 DDE FP,DDE Tn7 FP inh,HTRA1 inhibitor,mABHD4 FP,TCR-CD3 inh,DDE Tn6 FP ctr,Tn6 DDE conf,others
CC1CCN(c2ccc(C(=O)O)cc2NS(=O)(=O)c2ccc(F)cc2)CC1,6.0,-12.4,nt,28.1,nt,nt,nt,
CC(C)[C@H](NC(=O)c1ccccc1)C(=O)OCC(=O)c1ccccc1F,-5.4,-4.7,-5.1,-1.3,-1.9,nt,nt,
COc1cc(CNC2CCCCCCC2)cc(Cl)c1OC,16.8*,7.0,0.4,3.4,2.5,-4.1,-6.3,
CC(C)(CNC(=O)c1cc(-c2ccc(Cl)s2)nc2ccccc12)N1CCOCC1,-1.9,-1.1,-15.0,-5.6,-4.0,nt,nt,
Cc1cccc(N/C(N)=N/c2nc(C)c(Cc3ccccc3)c(=O)[nH]2)c1,5.1,-5.3,3.2,-1.9,4.6,nt,nt,
O=C(N[C@@H](Cc1ccccc1)C(=O)OCC(=O)N1CCOCC1)c1cccs1,17.8*,-0.7,0.9,2.6,-0.4,3.0,-5.3,
Nn1c(SCC(=O)N2CCOCC2)nnc1-c1cc(-c2ccc(F)cc2)n[nH]1,15.9*,6.0,nt,0.0,nt,-6.1,-12.6,
COC(=O)C1=C(N)Oc2cc(N(C)C)ccc2C1c1ccccc1OC (stereo unspecified),36.2*,6.8,4.3,47.4*,-8.9,7.3,-8.6,mABHD4 conf=-20.4
CC[C@H](C)/C=C(C)/C=C/C(=O)Cc1cc(O)c(C)c(O)c1C=O,15.7*,10.0,20.9,16.6,0.9,-0.1,4.6,
O=C(Nc1nnc(SCC(=O)N2CCCC2)s1)C1CC(=O)N(c2ccc(F)cc2)C1 (stereo unspecified),2.8,0.9,9.7,4.7,-1.6,nt,nt,
Cc1ccc(CN2CCC2(C)C(=O)NC(C)C)cc1 (stereo unspecified),0.7,-1.5,nt,-9.2,-4.1,nt,nt,
COc1ccc(C(C#N)N2CCOCC2)cc1 (stereo unspecified),6.3,12.6,-1.9,-7.2,-1.6,nt,nt,
COc1ccccc1C(=O)NNC(=O)c1ccc(C)cc1,2.2,-0.9,6.4,3.0,-3.6,nt,nt,
CCCCn1c(N)c(N(CCOC)C(=O)C2CCN(S(=O)(=O)c3ccc(C)cc3)CC2)c(=O)[nH]c1=O,-1.7,2.2,3.5,11.3,-11.6,nt,nt,
CCOc1ccccc1NC(=O)NCc1ccccn1,19.0*,3.2,-1.3,4.6,4.4,8.0,5.1,
O=C(Cn1nnc(-c2ccccc2F)n1)Nc1ccc(Cl)c(Cl)c1,-1.9,-0.2,nt,-2.4,nt,nt,nt,
COc1cc(N)c2ncccc2c1Br,19.3*,6.2,24.3,62.0*,13.3,0.5,-1.3,mABHD4 conf=28.2
COC(=O)[C@@]12C[C@@H](CC(=O)N3CCN(C(=O)C4CC4)CC3)C(=O)N(Cc3ccco3)C1=CCC(C)(C)C2,-1.7,3.1,nt,-2.7,-0.1,nt,nt,
